Measured values: ChEMBL document CHEMBL1139900, “Synthesis and SAR studies of a novel class of S1P1 receptor antagonists” (Bioorg Med Chem, 2007)

Experiments:
Format in all cases: functional, cell-based
[1] = molecular target: T1, Sphingosine 1-phosphate receptor 1 (Homo sapiens, UniProt P21453); test: Antagonist activity at human S1P1 receptor expressed in CHO cell membrane by cAMP assay
Summary of the method: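 CHO cells stably expressing human S1P1, kept in selection medium with 125 nM methotrexate, seeded at 4 × 10⁵ cells/well and grown overnight. Serum was removed, cells preincubated 5 min with 1 mM IBMX, then stimulated 15 min with 30 µM forskolin ± 100 nM S1P plus test compound at various concentrations, with IBMX kept present. Cells were lysed in 1% Triton X-100; cAMP read by competitive kit assay (n = 3).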

[2] = molecular target: Sphingosine 1-phosphate receptor 3 (Homo sapiens, UniProt Q99500); test: Antagonist activity at human S1P3 receptor expressed in CHO cell membrane by FLIPR assay
Sequence of Sphingosine 1-phosphate receptor 3 (Q99500 whole entry): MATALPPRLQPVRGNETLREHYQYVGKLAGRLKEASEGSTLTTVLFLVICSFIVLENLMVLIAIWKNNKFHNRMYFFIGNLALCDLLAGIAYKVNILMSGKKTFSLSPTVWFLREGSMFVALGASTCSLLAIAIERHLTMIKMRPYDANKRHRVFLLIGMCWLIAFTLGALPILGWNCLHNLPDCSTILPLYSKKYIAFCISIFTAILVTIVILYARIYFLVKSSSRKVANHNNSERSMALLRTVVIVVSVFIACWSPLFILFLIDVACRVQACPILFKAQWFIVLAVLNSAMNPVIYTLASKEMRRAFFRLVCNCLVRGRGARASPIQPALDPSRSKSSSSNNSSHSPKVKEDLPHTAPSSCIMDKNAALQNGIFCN
Summary of the method: (§1)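 Stably transfected CHO cells in HAM medium with 10% dialyzed FBS, seeded at 5 × 10⁴ cells/mL and grown 2 days. Buffer: HBSS without phenol red, 20 mM Hepes, 2.5 mM probenecid, pH 7.4. Loaded 45–60 min with 4 µM Fluo3-AM plus 0.04% pluronic acid, then washed. Serially diluted compound added for 10 min before S1P injection; calcium fluorescence read on FLIPR.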

[3] = molecular target: Sphingosine 1-phosphate receptor 4 (Homo sapiens, UniProt O95977); test: Antagonist activity at human S1P4 receptor expressed in CHO cell membrane by FLIPR assay
Sequence of Sphingosine 1-phosphate receptor 4 (O95977 whole entry, looked up): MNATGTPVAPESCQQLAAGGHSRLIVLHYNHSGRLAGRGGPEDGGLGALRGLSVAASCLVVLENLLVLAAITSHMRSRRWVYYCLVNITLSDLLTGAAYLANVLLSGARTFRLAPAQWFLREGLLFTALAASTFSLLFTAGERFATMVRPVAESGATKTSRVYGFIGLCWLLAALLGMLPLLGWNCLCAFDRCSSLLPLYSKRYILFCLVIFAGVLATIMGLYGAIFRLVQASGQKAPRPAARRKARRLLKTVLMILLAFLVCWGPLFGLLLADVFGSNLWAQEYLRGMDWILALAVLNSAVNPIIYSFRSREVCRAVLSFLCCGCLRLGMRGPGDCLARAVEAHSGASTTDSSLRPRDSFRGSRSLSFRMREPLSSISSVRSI
Summary of the method: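 S1P4-expressing cells in HAM medium with 10% dialyzed FBS, seeded at 1 × 10⁵ cells/mL and grown 2 days. Buffer: HBSS without phenol red, 20 mM Hepes, 2.5 mM probenecid, pH 7.4. Fluo3-AM (4 µM, with 0.04% pluronic acid) loading for 45–60 min, then washed. Serially diluted compound given 10 min before S1P injection; calcium signal measured on FLIPR.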

[4] = molecular target: T1, Sphingosine 1-phosphate receptor 1; test: Antagonist activity at human S1P1 receptor expressed in CHO cell membrane by FLIPR assay; summary of the method: as §1
[5] = molecular target: Sphingosine 1-phosphate receptor 2 (Homo sapiens, UniProt O95136); test: Antagonist activity at human S1P2 receptor expressed in CHO cell membrane by FLIPR assay; summary of the method: as §1
Sequence of Sphingosine 1-phosphate receptor 2 (O95136 whole entry): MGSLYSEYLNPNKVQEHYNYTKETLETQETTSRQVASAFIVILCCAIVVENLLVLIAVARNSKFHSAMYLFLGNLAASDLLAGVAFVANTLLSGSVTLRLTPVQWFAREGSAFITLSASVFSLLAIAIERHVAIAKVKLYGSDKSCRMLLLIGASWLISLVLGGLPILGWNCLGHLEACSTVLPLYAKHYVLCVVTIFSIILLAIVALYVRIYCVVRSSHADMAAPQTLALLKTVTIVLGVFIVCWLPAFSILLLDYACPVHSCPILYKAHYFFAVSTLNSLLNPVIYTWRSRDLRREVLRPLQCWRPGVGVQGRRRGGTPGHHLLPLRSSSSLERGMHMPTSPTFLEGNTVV

T1 sequence (P21453 whole entry): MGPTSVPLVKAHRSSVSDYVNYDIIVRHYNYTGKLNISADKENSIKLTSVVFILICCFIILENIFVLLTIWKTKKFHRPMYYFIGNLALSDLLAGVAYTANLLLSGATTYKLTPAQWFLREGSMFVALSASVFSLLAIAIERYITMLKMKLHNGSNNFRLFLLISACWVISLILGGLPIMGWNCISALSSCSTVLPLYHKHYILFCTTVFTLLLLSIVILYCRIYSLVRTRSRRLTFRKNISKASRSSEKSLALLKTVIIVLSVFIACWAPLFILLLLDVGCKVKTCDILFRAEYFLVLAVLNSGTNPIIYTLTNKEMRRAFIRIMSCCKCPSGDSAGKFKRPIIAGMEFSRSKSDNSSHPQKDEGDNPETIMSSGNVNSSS

| SMILES | IC50 [1] [nM] | other results |
| --- | --- | --- |
| CCCCCCCCCCC#CC(O)c1ccccc1-c1ccc(Sc2ccc(OCCCCCC)cc2)c(S(=O)(=O)O)c1 (configuration not stated) | 520 | – |
| CCCCCCCCCCC#CC(O)c1ccccc1-c1ccc(Sc2ccc(OCCCCCCCC)cc2)c(S(=O)(=O)O)c1 (configuration not stated) | > 2400 | – |
| CCCCCCCCCCC#CC(O)c1ccccc1-c1ccc(Oc2ccccc2OCC)c(S(=O)(=O)O)c1 (configuration not stated) | 8900 | – |
| CCCCOc1ccc(Sc2ccc(-c3ccccc3C(O)C#CCOCCCCCO)cc2S(=O)(=O)O)cc1 (configuration not stated) | 340 | – |
| CCCCCCCCCCC#CC(O)c1ccccc1-c1ccc(Sc2ccc(OCCC)cc2)c(S(=O)(=O)O)c1 (configuration not stated) | 190 | – |
| CCCCOc1ccc(Sc2ccc(-c3ccccc3C(O)C#CCOCCCCCCCCCO)cc2S(=O)(=O)O)cc1 (configuration not stated) | 98 | – |
| CCCCCCCCCCC#CC(O)c1ccccc1-c1ccc(Oc2ccc(OCC)cc2)c(S(=O)(=O)O)c1 (configuration not stated) | 400 | – |
| CCCCCCCCCCC#CC(O)c1ccc(-c2ccc(Oc3ccc(OCC)cc3)c(S(=O)(=O)O)c2)s1 (configuration not stated) | 5500 | – |
| CCCCCCCCCCC#CC(O)c1ccccc1-c1ccc(Oc2cccc(OCC)c2)c(S(=O)(=O)O)c1 (configuration not stated) | > 17000 | – |

Continued, in another order:

| IC50 [1] [nM] | SMILES | other results |
| --- | --- | --- |
| 4600 | CCCCCCCCCCC#CC(O)c1cccc(-c2ccc(Oc3ccc(OCC)cc3)c(S(=O)(=O)O)c2)c1 (configuration not stated) | – |
| 130 | CCCCOc1ccc(Sc2ccc(-c3ccccc3C(O)C#CCOCCCCCCCCCCCO)cc2S(=O)(=O)O)cc1 (configuration not stated) | – |
| > 20000 | CCCCOc1ccc(Sc2ccc(-c3ccccc3C(O)C#CCOCCCO)cc2S(=O)(=O)O)cc1 (configuration not stated) | – |
| 17000 | CCCCCCCCCCCCCCCCCC1=NN(c2ccc(Oc3ccc(OCC)cc3)c(S(=O)(=O)O)c2)C(=O)C1 | – |
| 400 | CCCCCCCCCCC#CC(O)c1ccccc1-c1ccc(Sc2ccc(OCC)cc2)c(S(=O)(=O)O)c1 (configuration not stated) | – |
| 700 | CCCCCCCCCCC#CC(O)c1ccccc1-c1ccc(Sc2ccc(OC)cc2)c(S(=O)(=O)O)c1 (configuration not stated) | – |
| 190 | CCCCCCCCCCC#CC(O)c1ccccc1-c1ccc(Sc2ccc(OCCCC)cc2)c(S(=O)(=O)O)c1 (configuration not stated) | IC50 [2]: 13000 nM; IC50 [3]: 40000 nM; IC50 [4]: 1000 nM; IC50 [5]: 24000 nM |
| 31 | CCCCOc1ccc(Sc2ccc(-c3ccccc3C(O)C#CCOCCCCCCCO)cc2S(=O)(=O)O)cc1 (configuration not stated) | IC50 [2]: 5000 nM; IC50 [3]: 6000 nM; IC50 [4]: 500 nM; IC50 [5]: 11000 nM |
| 1000 | CCCCCCCCCCC#CC(C)(O)c1ccccc1-c1ccc(Sc2ccc(OCCCC)cc2)c(S(=O)(=O)O)c1 (configuration not stated) | – |
| 1300 | CCCCCCCCCCC#CC(O)c1sccc1-c1ccc(Oc2ccc(OCC)cc2)c(S(=O)(=O)O)c1 (configuration not stated) | – |
